# Experimental data taken from ChEMBL document CHEMBL1132283, “Further studies on the Dmt-Tic pharmacophore: hydrophobic substituents at the C-terminus endow delta antagonists to manifest mu agonism or mu antagonism” (J Med Chem, 1999).
# Where a SMILES comes first, the peptide text is derived from it. [ ]: non-standard residue; d: D form. The star is where a group is joined. Dmt = Cc1cc(O)cc(C)c1C[C@H](N)C(=O)O; Tic = O=C(O)[C@@H]1Cc2ccccc2CN1; NHtBu = CC(C)(C)N*; NHNH2 = NN*
# Columns and labels:
# [1] = organism: Cavia porcellus; assay: Antagonistic functional bioactivity against […]-receptor from guinea pig ileum(GPI).; details: for Kb: read-out: pA2 (converted)
# [2] = biological target: T1, Opioid receptors; mu & delta (Rattus norvegicus) (UniProt P33533+P33535); assay: Agonist activity ratio (Ki of mu receptors compared to Ki of delta receptors).; format: functional
# T1 sequence (P33533 whole entry, looked up): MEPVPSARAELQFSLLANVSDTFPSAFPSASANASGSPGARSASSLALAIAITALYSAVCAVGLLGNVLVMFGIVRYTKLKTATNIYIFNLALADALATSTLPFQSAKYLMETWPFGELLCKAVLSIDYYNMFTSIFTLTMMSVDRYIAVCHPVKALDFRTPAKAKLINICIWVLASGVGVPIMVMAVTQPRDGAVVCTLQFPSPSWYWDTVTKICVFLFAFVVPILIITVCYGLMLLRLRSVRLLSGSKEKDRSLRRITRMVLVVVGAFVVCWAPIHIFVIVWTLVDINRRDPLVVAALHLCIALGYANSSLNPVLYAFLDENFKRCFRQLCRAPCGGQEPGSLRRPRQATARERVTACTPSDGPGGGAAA
# T1 sequence (P33535 whole entry, looked up): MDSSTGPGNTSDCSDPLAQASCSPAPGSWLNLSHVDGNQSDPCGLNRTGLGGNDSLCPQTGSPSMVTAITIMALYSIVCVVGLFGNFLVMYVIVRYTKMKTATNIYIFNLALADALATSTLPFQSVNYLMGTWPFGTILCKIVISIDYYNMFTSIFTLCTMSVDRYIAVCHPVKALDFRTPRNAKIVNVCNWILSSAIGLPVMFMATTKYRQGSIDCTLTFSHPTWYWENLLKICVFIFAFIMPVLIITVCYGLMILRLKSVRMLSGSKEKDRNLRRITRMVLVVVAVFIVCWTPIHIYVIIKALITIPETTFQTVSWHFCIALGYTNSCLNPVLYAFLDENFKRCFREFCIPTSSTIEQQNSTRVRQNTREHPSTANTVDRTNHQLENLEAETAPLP
# [3] = organism: Mus musculus; assay: Antagonistic functional bioactivity against delta-receptor from mouse vas deferens(MVD).; details: for Kb: read-out: pA2 (converted)
# [4] = biological target: T1, Opioid receptors; mu & delta (Rattus norvegicus); assay: Antagonistic activity ratio (Ki of mu receptors compared to Ki of delta receptors).; format: functional
# [5] = biological target: T2, Delta-type opioid receptor (Rattus norvegicus, UniProt P33533); assay: Binding affinity at Opioid receptor delta 1 from rat brain synaptosomal preparations by [3H]N,N-(Me)2-Dmt-Tic-OH displacement.
# T2 sequence (P33533 whole entry): as the sequence (P33533 whole entry, looked up) above
# In short: (§1)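 Nonspecific binding was set with 2 μM unlabeled peptide, followed by GF/C filtration. Duplicates at 5–9 doses, ≥3 preparations; Ki by Cheng–Prusoff, mean ± SEM.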
# [6] = biological target: Mu-type opioid receptor (Rattus norvegicus, UniProt P33535); assay: Binding affinity at Opioid receptor mu 1 from rat brain synaptosomal preparations by [3H]DAGO displacement.; in short: as §1
# Chain of Mu-type opioid receptor (P33535 whole entry): as the sequence (P33535 whole entry, looked up) above
# [7] = biological target: T2, Delta-type opioid receptor; assay: Binding affinity at Opioid receptor delta 1 from rat brain synaptosomal preparations by H-Dmt-Tic-OH displacement.
# [8] = organism: Mus musculus; assay: Antagonistic functional bioactivity against delta-receptor from mouse vas deferens(MVD); details: for Kb: read-out: pA2 (converted)
# [9] = organism: Cavia porcellus; assay: Antagonistic functional bioactivity against […]-receptor from guinea pig ileum(GPI)
Compound,EC50 [1],Ratio [2],Ke [3],Kb [3],Ratio [4],Ki [5],Ki [6],Ki [7],Ke [1],Kb [1],Ke [8],Kb [8],EC50 [9],EC50 [3]
Cc1cc(O)cc(C)c1C[C@@H](C(=O)N1Cc2ccccc2C[C@H]1C(=O)O)N1CCCC1,> 10000 nM,502,121 nM,126 nM,573,,,,,,,,,
Cc1cc(O)cc(C)c1C[C@@H](C(=O)N1Cc2ccccc2C[C@H]1C(=O)NC12C[C@H]3C[C@@H](C1)C[C@@H](C2)C3)N(C)C,16 nM,7,0.87 nM,0.871 nM,9,0.16 nM,1.12 nM,0.12 nM,,,,,,
Cc1cc(O)cc(C)c1C[C@@H](C(=O)N1Cc2ccccc2C[C@H]1C(=O)NC(C)(C)C)N(C)C,> 10000 nM,,14.1 nM,14.1 nM,,,,,0.3 nM,302 nM,,,,
Cc1cc(O)cc(C)c1C[C@H](N)C(=O)N1Cc2ccccc2C[C@H]1C(=O)N[C@@H](C)C(=O)NC(C)(C)C (H-[Dmt]-[Tic]-Ala-NHtBu),> 10000 nM,61,0.69 nM,0.692 nM,48,,,,,174 nM,,,,
Cc1cc(O)cc(C)c1C[C@@H](C(=O)N1Cc2ccccc2C[C@@H]1C(=O)NC12C[C@H]3C[C@@H](C1)C[C@@H](C2)C3)N(C)C,4480 nM,0.36,128 nM,123 nM,0.42,140 nM,50.5 nM,120 nM,,,,,,
Cc1cc(O)cc(C)c1C[C@@H](C(=O)N1Cc2ccccc2C[C@H]1C(=O)O)n1cccc1,,338,,,562,,,,,,408 nM,407 nM,> 10000 nM,
Cc1cc(O)cc(C)c1C[C@H](N)C(=O)N1Cc2ccccc2C[C@H]1C(=O)N[C@@H](C)C(=O)NC12C[C@H]3C[C@@H](C1)C[C@@H](C2)C3,1000 nM,,0.51 nM,0.513 nM,,0.073 nM,2.52 nM,0.04 nM,,,,,,
COC(=O)[C@H](C)NC(=O)[C@@H]1Cc2ccccc2CN1C(=O)[C@@H](N)Cc1c(C)cc(O)cc1C (H-[Dmt]-[Tic]-Ala-OMe),,48,,,83,,,,,,,,,
Cc1cc(O)cc(C)c1C[C@H](N)C(=O)N1Cc2ccccc2C[C@H]1C(=O)NC12C[C@H]3C[C@@H](C1)C[C@@H](C2)C3,36 nM,3,>10000 nM,,0.8,0.26 nM,0.76 nM,1.01 nM,,,,,,870 nM
Cc1cc(O)cc(C)c1C[C@H](N)C(=O)N1Cc2ccccc2C[C@@H]1C(=O)NC12C[C@H]3C[C@@H](C1)C[C@@H](C2)C3,1680 nM,0.01,>10000 nM,,0.004,24.5 nM,0.26 nM,70.3 nM,,,,,,
CNC(=O)[C@@H]1Cc2ccccc2CN1C(=O)[C@H](Cc1c(C)cc(O)cc1C)N(C)C,> 10000 nM,669,0.41 nM,0.407 nM,1270,,,,0.39 nM,389 nM,,,,
Cc1cc(O)cc(C)c1C[C@H](N)C(=O)N1Cc2ccccc2C[C@H]1CC(=O)O,> 10000 nM,,1.41 nM,1.58 nM,,,,,,,,,,
Cc1cc(O)cc(C)c1C[C@H](N)C(=O)N1Cc2ccccc2C[C@H]1C(=O)NN (H-[Dmt]-[Tic]-NHNH2),,86,,,2,,,,,,,,,
Cc1cc(O)cc(C)c1C[C@H](N)C(=O)N1Cc2ccccc2C[C@H]1C(=O)NC(C)(C)C (H-[Dmt]-[Tic]-NHtBu),1040 nM,14,1.74 nM,5.75 nM,6,,,,,,,,,
CNC(=O)[C@H](C)NC(=O)[C@@H]1Cc2ccccc2CN1C(=O)[C@@H](N)Cc1c(C)cc(O)cc1C (H-[Dmt]-[Tic]-Ala-NHMe),290 nM,100,,,47,,,,,,,,,1290 nM
Cc1cc(O)cc(C)c1C[C@@H](C(=O)N1Cc2ccccc2C[C@H]1C(=O)O)N1CCCCC1,> 10000 nM,1730,49 nM,49 nM,2760,,,,,,,,,
Cc1cc(O)cc(C)c1CC(CN)C(=O)N1Cc2ccccc2C[C@H]1C(=O)O (stereo not given in full),,155,,,4,,,,,,,,,
CNC(=O)[C@@H]1Cc2ccccc2CN1C(=O)[C@@H](N)Cc1c(C)cc(O)cc1C (H-[Dmt]-[Tic]-NHMe),> 10000 nM,,>10000 nM,,,,,,1.15 nM,1150 nM,,,,21200 nM
COC(=O)[C@@H]1Cc2ccccc2CN1C(=O)[C@@H](N)Cc1c(C)cc(O)cc1C (H-[Dmt]-[Tic]-OMe),,44,,,0.8,,,,,,,,,
Cc1cc(O)cc(C)c1C[C@H](N)C(=O)N1Cc2ccccc2C[C@H]1C(=O)Nc1nn[nH]n1,,53,,,4,,,,,,36.3 nM,36.3 nM,8200 nM,
